{"data": "Published values from different studies", "target": "Tyrosine-protein kinase BTK (BTK, Homo sapiens, UniProt Q06187)"}
{"assay": "binding", "setting": "1 µM", "remaining binding [%]": 100, "Structure (SMILES)": "N[C@@H]1CCN(c2nccc(-c3cnn4ncccc34)n2)C1"}
{"assay": "cell-free assay, competition with immobilised ligand", "setting": "0.1 µM", "remaining binding [%]": 100, "Structure (SMILES)": "CS(=O)(=O)N1CCCC(NC(=O)[C@H](CCC2CCCCC2)NC(=O)c2ccc(CNc3ncnc4c3nnn4-c3ccccc3)cc2)C1 (stereo partly drawn)"}
{"assay": "binding", "setting": "1 µM", "remaining binding [%]": 95, "Structure (SMILES)": "C[C@H]1CCN(c2nccc(-c3cnn4ncccc34)n2)C1"}
{"assay": "cell-free assay, competition with immobilised ligand", "setting": "10 µM", "remaining binding [%]": 83, "Structure (SMILES)": "CC(C)(C)c1ccc(-c2nc(CBr)nn2-c2cccc(O)c2)cc1"}
{"assay": "binding, competition with immobilised ligand", "setting": "1 µM", "remaining binding [%]": 54, "Structure (SMILES)": "Cc1cnc(Nc2ccc(C(=O)N3CCC(N4CCCC4)CC3)cc2)nc1-c1cc2ccccc2s1"}
{"assay": "binding", "setting": "1 µM", "remaining binding [%]": 100, "Structure (SMILES)": "CN(c1nccc(-c2cnn3ncccc23)n1)C1CC1"}
{"assay": "binding, competition with immobilised ligand", "setting": "1 µM", "remaining binding [%]": 100, "Structure (SMILES)": "CCN1CCN(Cc2ccc(C(=O)Nc3ccc(C)c(Oc4ccc5c(c4)CC(=O)N5)c3)cc2C(F)(F)F)CC1"}
{"assay": "cell-free assay, competition with immobilised ligand", "setting": "1 µM", "remaining binding [%]": 100, "Structure (SMILES)": "O=C(N1CCS(=O)(=O)CC1)N1C[C@H](c2ccc(OC(F)(F)F)cc2)C[C@H](c2nc(C3CC3)no2)C1"}
{"assay": "binding, competition with immobilised ligand", "setting": "1 µM", "remaining binding [%]": 64, "Structure (SMILES)": "O=C(c1ccc(Nc2ncc(Cl)c(-c3ccc(Cl)s3)n2)cc1)N1CCC(N2CCCC2)CC1"}
{"assay": "cell-free assay, competition with immobilised ligand", "setting": "1 µM", "remaining binding [%]": 0.95, "Structure (SMILES)": "Cc1ccc(-n2nc(C(C)(C)C)cc2NC(=O)Nc2ccc(-n3c(N)c(C(N)=O)c4nc5ccccc5nc43)cc2)cc1"}
{"assay": "binding, competition with immobilised ligand", "setting": "0.5 µM", "remaining binding [%]": 89, "Structure (SMILES)": "C[C@@H]1CN(c2ccc3ncc(-c4ccc5[nH]nc(C6CC6)c5c4)n3n2)C[C@H](C)O1"}
{"assay": "cell-free assay, competition with immobilised ligand", "setting": "1 µM", "remaining binding [%]": 100, "Structure (SMILES)": "N#Cc1ccc(Nc2ccc3[nH]c(=O)[nH]c3c2)c(Cl)c1"}
{"assay": "binding", "setting": "1 µM", "remaining binding [%]": 100, "Structure (SMILES)": "CC1CCCN1c1nccc(-c2cnn3ncccc23)n1 (stereo not drawn)"}
{"assay": "binding, competition with immobilised ligand", "setting": "1 µM", "remaining binding [%]": 100, "Structure (SMILES)": "O=C(Nc1c[nH]nc1C(=O)NC1CCNCC1)c1cc(F)cc(F)c1"}
{"assay": "cell-free assay, competition with immobilised ligand", "setting": "1 µM", "remaining binding [%]": 88, "Structure (SMILES)": "CC(=O)Nc1c(C(C)=O)c(=O)n(C)c2nc(-c3ccc(Cl)cc3Cl)c(-c3ccc(Cl)cc3)cc12"}
{"assay": "binding, competition with immobilised ligand", "setting": "1 µM", "remaining binding [%]": 96, "Structure (SMILES)": "CNC(=O)[C@@H]1CC[C@@H](n2c(-c3ccc4cnccc4c3)nc3ccc(C(=O)NCc4cccc(C(N)=O)c4)cc32)C1"}
{"assay": "cell-free assay, competition with immobilised ligand", "setting": "0.1 µM", "remaining binding [%]": 100, "Structure (SMILES)": "Nc1c(C(=O)NCc2ccc(C(=O)NCCCC3CCCCC3)cc2)cnn1-c1ccccc1"}
{"assay": "binding", "setting": "1 µM", "remaining binding [%]": 91, "Structure (SMILES)": "Cc1cnn2ncc(-c3ccnc(N(C)C)n3)c2c1"}
{"assay": "binding, competition with immobilised ligand", "setting": "1 µM", "remaining binding [%]": 63, "Structure (SMILES)": "O=C(c1ccc(Nc2ncc(Cl)c(-c3cc4ccccc4s3)n2)cc1)N1CCC(N2CCCC2)CC1"}
{"assay": "binding", "setting": "1 µM", "remaining binding [%]": 100, "Structure (SMILES)": "F[C@@H]1CCN(c2nccc(-c3cnn4ncccc34)n2)C1"}
{"assay": "cell-free assay, competition with immobilised ligand", "setting": "1 µM", "remaining binding [%]": 100, "Structure (SMILES)": "O=C1CCc2cc(Nc3cc(OC4CCOCC4)c([N+](=O)[O-])cc3Cl)ccc2N1"}
{"assay": "binding", "setting": "1 µM", "remaining binding [%]": 68, "Structure (SMILES)": "CN(C)c1nccc(-c2cnc3ncccn23)n1"}
{"assay": "binding, competition with immobilised ligand", "setting": "10 µM", "remaining binding [%]": 36, "Structure (SMILES)": "c1cncc(-c2cccc(Nc3nccc(NC4CCCCC4)n3)c2)c1"}
{"assay": "cell-free assay, competition with immobilised ligand", "setting": "1 µM", "remaining binding [%]": 100, "Structure (SMILES)": "O=C(Nc1cccnn1)N1CCC(=Cc2cccc(Oc3ccc(C(F)(F)F)cn3)c2)CC1"}
